Assay [1] deals with MDA-MB-231. As to the kind of experiment: Cytotoxicity against human MDA-MB-231 cells at 10 to 30 uM after 48 hrs by MTT assay. The assay is classed as functional, cell-based. On the technique in general: Tetrazolium assays rely on reduction of a dye to a coloured formazan, in cell work by metabolically active cells.
In assay [2] the test system is MDA-MB-231. As to the kind of experiment: Inhibition of human MDA-MB-231 cell invasion at 20 to 30 uM after 24 hrs by Transwell assay. The assay is classed as functional, cell-based. The method, boiled down:
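Transwell inserts with 8 µm pores precoated with Matrigel. Cells seeded at 8 × 10^4 cells/mL in serum-free medium with compound or DMSO, 24 h. Lower wells hold 5% FBS-containing medium as chemoattractant. Invaded cells fixed and stained, then counted in three random fields. Run in triplicate, expressed as percent of untreated control.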

In assay [3] the test system is MDA-MB-231. The experiment in a line: Antimigratory activity against human MDA-MB-231 cells at 25 uM after 24 hrs by scratch wound healing assay. It is filed as functional, cell-based. The method, boiled down: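 Cells grown overnight at 37 °C to a confluent monolayer in duplicate wells, then scratched with a pipette tip. Migration into the wound photographed at 0 and 24 h at 100× magnification.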

The subject of assay [4] is MDA-MB-231. As to the kind of experiment: Inhibition of human MDA-MB-231 cell adhesion to fibronectin at 10 to 30 uM after 48 hrs by crystal violet staining-based spectrophotometric analysis relative to control. It is filed as functional. The method, boiled down:
(§1)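 Cells pretreated 48 h with compound, trypsinized, and resuspended at 2 × 10^5 cells/mL in DMEM with 0.1% BSA. Added to wells coated overnight at 4 °C with fibronectin or collagen IV ([…] as printed), then blocked with 0.1% BSA. Adhesion 60 min at 37 °C. Adherent cells fixed in 10% formaldehyde and stained with 0.05% crystal violet. Dye extracted, A595 read. Reported as percent of untreated control, triplicate.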

Assay [5] relates to MDA-MB-231. As to the kind of experiment: Inhibition of human MDA-MB-231 cell adhesion to collagen 4 after 48 hrs by crystal violet staining-based spectrophotometric analysis. It is filed as functional. In a few lines:
as §1

Assay [6] deals with MDA-MB-231. The experiment in a line: Antimigratory activity against human MDA-MB-231 cells after overnight incubation by Boyden chamber assay. It is filed as functional, cell-based. In a few lines:
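Boyden chamber (8 µm polycarbonate membrane coated with Matrigel, […] as printed). Cells trypsinized into serum-free medium at 2.5 × 10^5 cells/mL containing test agent, placed in upper chamber. Lower chamber holds medium with 5% FBS as chemoattractant. Overnight at 37 °C. Transmigrated cells fixed in methanol, Giemsa-stained, counted in three random fields. IC50 is the mean of three independent experiments.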

In assay [7] the test system is MDA-MB-231. The experiment in a line: Inhibition of human MDA-MB-231 cell adhesion to fibronectin after 48 hrs by crystal violet staining-based spectrophotometric analysis. It is filed as functional. The method, boiled down: as §1
For assay [8], the system named is MDA-MB-231. The experiment in a line: Effect on RAC1 expression level in human MDA-MB-231 cells at 10 to 30 uM after 24 hrs by Western blotting analysis. It is filed as functional, cell-based. In a few lines: (§2)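 Cells treated 24 h with the indicated concentrations. Lysates immunoblotted with antibodies to total FAK, phospho-FAK (Y397), total paxillin and Rac1, with β-actin as internal control. Bands detected by enhanced chemiluminescence.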
On the technique in general: In western blotting, separated proteins are transferred to a membrane and probed.

For assay [9], the system named is MDA-MB-231. As to the kind of experiment: Effect on FAK expression level in human MDA-MB-231 cells at 10 to 30 uM after 24 hrs by Western blotting analysis. The assay is classed as functional, cell-based. In a few lines:
as §2

Assay [10] has as its target Focal adhesion kinase 1 (Homo sapiens) (UniProt Q05397). As to the kind of experiment: Inhibition of FAK phosphorylation at Tyr397 in human MDA-MB-231 cells after 24 hrs by Western blotting analysis. It is filed as cell-based. The method, boiled down: as §2
Assay [11] concerns MDA-MB-231. The experiment in a line: Effect on paxillin expression level in human MDA-MB-231 cells after 24 hrs by Western blotting analysis. It is filed as functional, cell-based. The method, boiled down:
as §2

Assay [12] has as its system MDA-MB-231. As to the kind of experiment: Inhibition of human MDA-MB-231 cell adhesion to fibronectin at 20 uM after 48 hrs by crystal violet staining-based spectrophotometric analysis relative to control. It is filed as functional. The following applies: MDA-MB-231, 48 h. In a few lines:
as §1

Assay [13] deals with MDA-MB-231. The experiment in a line: Inhibition of human MDA-MB-231 cell adhesion to fibronectin at 10 uM after 48 hrs by crystal violet staining-based spectrophotometric analysis relative to control. It is filed as functional. The following applies: MDA-MB-231, 48 h. The method, boiled down:
as §1

Assay [14] has as its system MDA-MB-231. As to the kind of experiment: Inhibition of human MDA-MB-231 cell adhesion to fibronectin at 30 uM after 48 hrs by crystal violet staining-based spectrophotometric analysis relative to control. It is filed as functional. The following applies: MDA-MB-231, 48 h. The method, boiled down:
as §1

Each structure is given as a SMILES string. Active and inactive are the calls of the source. No cut-off for these calls is given here.

Chain of Focal adhesion kinase 1 (Homo sapiens) (Q05397 2-1052 limits assumed): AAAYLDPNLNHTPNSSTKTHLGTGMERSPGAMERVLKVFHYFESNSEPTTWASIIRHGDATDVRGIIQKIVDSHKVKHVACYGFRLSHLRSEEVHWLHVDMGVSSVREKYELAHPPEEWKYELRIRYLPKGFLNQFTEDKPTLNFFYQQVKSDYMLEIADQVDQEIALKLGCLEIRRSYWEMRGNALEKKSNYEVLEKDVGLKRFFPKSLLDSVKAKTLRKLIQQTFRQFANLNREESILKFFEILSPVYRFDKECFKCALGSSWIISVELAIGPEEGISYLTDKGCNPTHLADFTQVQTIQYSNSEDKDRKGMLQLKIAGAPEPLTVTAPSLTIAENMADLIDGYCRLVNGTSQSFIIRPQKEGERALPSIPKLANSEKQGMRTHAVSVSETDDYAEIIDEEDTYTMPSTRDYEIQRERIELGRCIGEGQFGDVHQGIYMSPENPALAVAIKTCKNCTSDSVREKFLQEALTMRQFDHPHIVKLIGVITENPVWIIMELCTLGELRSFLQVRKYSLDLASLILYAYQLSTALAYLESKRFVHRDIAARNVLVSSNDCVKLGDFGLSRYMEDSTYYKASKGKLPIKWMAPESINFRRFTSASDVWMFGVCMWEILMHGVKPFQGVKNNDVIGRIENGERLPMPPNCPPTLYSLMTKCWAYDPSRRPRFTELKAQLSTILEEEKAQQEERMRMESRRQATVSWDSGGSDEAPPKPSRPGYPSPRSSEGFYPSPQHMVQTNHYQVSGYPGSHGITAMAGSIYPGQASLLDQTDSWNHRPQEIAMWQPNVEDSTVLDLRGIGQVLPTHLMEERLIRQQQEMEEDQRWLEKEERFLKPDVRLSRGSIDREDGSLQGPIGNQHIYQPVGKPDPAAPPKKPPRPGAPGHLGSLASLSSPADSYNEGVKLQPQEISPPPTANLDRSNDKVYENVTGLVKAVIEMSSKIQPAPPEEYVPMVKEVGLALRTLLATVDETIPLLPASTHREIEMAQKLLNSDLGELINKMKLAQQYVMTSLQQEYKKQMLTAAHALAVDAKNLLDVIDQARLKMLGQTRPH

Take `CCCCCCCCCCCCCC(=O)NCCNC(=O)C(C)(C)C(=O)NCC(=O)O`: the result in the assay on MDA-MB-231 [1] was inactive. Besides, the inhibition result in the assay on MDA-MB-231 [2] and with MDA-MB-231 [4] was “Active” throughout. Further, the outcome in the assay on MDA-MB-231 [3] was Active.

As for `CCCCCCCCCCCCCC(=O)NCCNC(=O)C(C)(C)C(=O)NCCO[C@@H]1O[C@H](COC(C)=O)[C@@H](O[C@@H]2O[C@H](COC(C)=O)[C@H](OC(C)=O)[C@H](OC(C)=O)[C@H]2OC(C)=O)[C@H](OC(C)=O)[C@H]1OC(C)=O`, the result with MDA-MB-231 [1] was inactive. Besides, the inhibition result with MDA-MB-231 [5] and in the assay on MDA-MB-231 [7] was “Dose-dependent effect” throughout. The molecule further showed an IC50 in the assay on MDA-MB-231 [6] above 50 µM. The inhibition entry with MDA-MB-231 [2] is “Active”. For the same molecule, the result with MDA-MB-231 [3] was Active.

Consider `CCCCCCCCCCCCCC(=O)NCCNC(=O)C(C)(C)C(=O)NCCO[C@H]1O[C@H](COC(C)=O)[C@@H](OC(C)=O)[C@H](OC(C)=O)[C@@H]1OC(C)=O`, for which the result with MDA-MB-231 [1], with MDA-MB-231 [8] and in the assay on MDA-MB-231 [9] was inactive. Also, the inhibition result (with MDA-MB-231 [5]; in assay [10]; with MDA-MB-231 [7]) was “Dose-dependent effect” each time. Moreover, the Activity result with MDA-MB-231 [6] and in the assay on MDA-MB-231 [11] was “Dose-dependent effect” each time. For the same molecule, inhibition in the assay on MDA-MB-231 [6] was half-maximal at 11.7 µM (IC50). Further, the inhibition entry with MDA-MB-231 [2] was “Active”. Moreover, the outcome in the assay with MDA-MB-231 [3] was Active.

As to `CCCCCCCCCCCCCC(=O)NCCNC(=O)C(C)(C)C(=O)NCCO[C@@H]1O[C@H](COC(C)=O)[C@H](OC(C)=O)[C@H](OC(C)=O)[C@H]1OC(C)=O`, the outcome in the assay with MDA-MB-231 [1], with MDA-MB-231 [8] and with MDA-MB-231 [9] was inactive. The inhibition entry (in the assay on MDA-MB-231 [5]; in assay [10]; with MDA-MB-231 [7]) was “Dose-dependent effect” in each case. The molecule further yielded an adhesion % at 20 µM in the assay with MDA-MB-231 [12] of 69%. For the same molecule, the Activity entry with MDA-MB-231 [6] and in the assay on MDA-MB-231 [11] was “Dose-dependent effect” throughout. For the same molecule, the half-inhibitory concentration (IC50) with MDA-MB-231 [6] amounted to 11.8 µM. For the same molecule, in the assay with MDA-MB-231 [2], the inhibition result was “Active”. Also, in the assay with MDA-MB-231 [13], the adhesion % at 10 µM was 79%. Besides, in the assay with MDA-MB-231 [3], the result was Active. In the assay on MDA-MB-231 [14], the adhesion % at 30 µM turned out to be 58%.

By IC50 is commonly meant the midpoint of a concentration-inhibition curve. Low readings indicate greater potency, high ones weaker potency.

The record behind these values is ChEMBL document CHEMBL2390849, “Glycosylation enhances the anti-migratory activities of isomalyngamide A analogs” (Eur J Med Chem, 2013).
